Results pooled from the literature.
Protocols differ between the studies behind these lines. pEC50: −log10 of the molar value.
Action: agonist
CNR2: Cannabinoid receptor 2 (CNR2, Homo sapiens, UniProt P34972)
ADRB2: Beta-2 adrenergic receptor (ADRB2, Homo sapiens, UniProt P07550)
MC5R: Melanocortin receptor 5 (MC5R, Homo sapiens, UniProt P33032)
AHR: Aryl hydrocarbon receptor (AHR, Homo sapiens, UniProt P35869)

Compound	target	test	pEC50
O=c1ccn([C@@H]2O[C@H](COP(=O)(O)OP(=O)(O)O)[C@@H](O)[C@H]2O)c(=O)[nH]1	P2Y purinoceptor 6 (P2RY6, Homo sapiens, UniProt Q15077)	inositol phosphate	6.53
CCOC(=O)[C@](CC)(CCCS(=O)(=O)CCOCCOCCNC(=O)OC(C)(C)C)NC(=O)c1ccc(C2CC2)c(Cc2ccc(F)cc2)n1	CNR2	cAMP	7.77
Cc1ccc(-n2c(C)ccc2C)c2c1CC(C)(C)O2	ADRB2	calcium signal, fluorescence	4.19
CSCC[C@H](NC(=O)[C@@H](NC(=O)[C@@H](N)Cc1ccc(O)cc1)C(C)C)C(=O)NCC(=O)N[C@@H](Cc1c[nH]cn1)C(=O)N[C@@H](Cc1ccccc1)C(=O)N[C@@H](CCCNC(=N)N)C(=O)N[C@@H](Cc1c[nH]c2ccccc12)C(=O)O	MC5R	reporter gene	4.62
CC1CCN(C(NC(=O)c2ccc(C(C)(C)C)cc2)C(Cl)(Cl)Cl)CC1 (stereo not drawn)	CNR2	cAMP, TR-FRET	7.30
COc1ccc(CNC(=S)NC(C)(C)C)cc1	ADRB2	calcium signal, fluorescence	5.72
COC(=O)c1cccc(C(=O)c2c[nH]c3ccc(Cl)cc23)n1	AHR	reporter gene, luciferase	7.49
c1ccc(Nc2nc3ccccc3nc2Nc2ccccc2)cc1	CNR2	cAMP, TR-FRET	7.60
N=C(N)NCCC[C@H](NC(=O)[C@H](Cc1ccccc1)NC(=O)[C@@H](N)Cc1cnc[nH]1)C(=O)N[C@@H](Cc1c[nH]c2ccccc12)C(=O)O	MC5R	reporter gene	< 4.00
COC(=O)c1ccccc1C(=O)c1c[nH]c2ccccc12	AHR	reporter gene, luciferase	< 5.00
CSCC[C@H](NC(=O)[C@@H](NC(=O)[C@@H](N)Cc1ccc(O)cc1)C(C)C)C(=O)NCC(=O)N[C@@H](Cc1c[nH]cn1)C(=O)N[C@@H](Cc1ccccc1)C(=O)N[C@@H](CCCNC(=N)N)C(=O)N[C@@H](Cc1c[nH]c2ccccc12)C(=O)N[C@@H](CC(=O)O)C(=O)N[C@@H](CCCNC(=N)N)C(=O)O	MC5R	reporter gene	5.13
CC(C)OC(=O)c1cccc(C(=O)c2c[nH]c3ccccc23)n1	AHR	reporter gene, luciferase	< 5.00
